The subject of series [1] is CWR22. The series is described as follows: Antitumor activity against bicalutamide-resistant human CWR22 cells in Balb/c athymic (nu/nu) mouse CWR22-BMSLD1 prostate cancer xenograft model assessed as tumor growth inhibition at 90 mg/kg, po qd administered for 45 days measured for 10 days during compound dosing. Type of series: functional, organism-based. In a few lines: (§1)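 CWR22-BMSLD1 human prostate cancer xenograft. Oral once-daily dosing at 90 mg/kg for 45 days, or at 150 mg/kg for 35 days, with a vehicle group. Median tumor volume (mm3) tracked against days post implant.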
A general note: Xenograft models place foreign cells or tissue in a host animal.

A further series has as its system Rattus norvegicus. Description: In vivo antagonist activity at androgen receptor in immature Sprague-Dawley rat prostate weight model assessed as testosterone propionate-induced weight of seminal vesicles over full body weight at 1 mg/kg, po qd administered for 4 days. Type of series: functional. Also noted: scale not given: the % may be the effect or the level left. The method in brief:
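Immature rat prostate weight PK/PD model. Oral dosing once daily at 1 or 10 mg/kg for 4 days. Seminal vesicle weight expressed as % of full body weight, n=3, scaled so testosterone-treated control = 100% and sham = 10%.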

Series [2] is described as follows: Plasma concentration in immature Sprague-Dawley rat prostate weight model at 1 mg/kg, po qd administered for 4 days measured 2 hrs post last dose on day 4. Type of series: ADME, organism-based. The method in brief:
(§2)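 Immature rat prostate weight model, oral dosing once daily at 1 or 10 mg/kg for 4 days. Plasma drug concentration (µM) measured 2 hours post-dose on day 4, n=3.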

Series [3] can be described thus: Plasma concentration in immature Sprague-Dawley rat prostate weight model at 10 mg/kg, po qd administered for 4 days measured 2 hrs post last dose on day 4. Type of series: ADME, organism-based. In a few lines:
as §2

In the next series the test system is LNCaP. Description: Cytotoxicity against human LNCAP cells. Type of series: functional, cell-based.
For another series, the target named is T1, Cytochrome P450 2C8 (Homo sapiens, UniProt P10632).
T1 sequence (P10632 whole entry): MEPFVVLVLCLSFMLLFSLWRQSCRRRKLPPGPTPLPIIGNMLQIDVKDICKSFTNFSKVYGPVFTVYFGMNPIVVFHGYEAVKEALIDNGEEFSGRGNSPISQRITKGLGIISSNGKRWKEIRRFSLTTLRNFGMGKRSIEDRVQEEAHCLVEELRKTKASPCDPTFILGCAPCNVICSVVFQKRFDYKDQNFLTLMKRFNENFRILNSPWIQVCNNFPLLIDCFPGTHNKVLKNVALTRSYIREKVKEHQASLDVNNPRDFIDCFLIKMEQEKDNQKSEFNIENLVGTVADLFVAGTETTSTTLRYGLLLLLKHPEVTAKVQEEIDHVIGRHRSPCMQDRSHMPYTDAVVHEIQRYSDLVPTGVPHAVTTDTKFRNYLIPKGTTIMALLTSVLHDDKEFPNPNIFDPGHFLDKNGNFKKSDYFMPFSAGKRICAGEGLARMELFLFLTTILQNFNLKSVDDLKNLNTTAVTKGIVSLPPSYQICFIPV
The series is described as follows: Inhibition of human CYP2C8. Type of series: ADME.

For another series, the target named is Cytochrome P450 2C9 (Homo sapiens, UniProt P11712). Description: Inhibition of human CYP2C9. Type of series: ADME.
Cytochrome P450 2C9, sequence (P11712 whole entry): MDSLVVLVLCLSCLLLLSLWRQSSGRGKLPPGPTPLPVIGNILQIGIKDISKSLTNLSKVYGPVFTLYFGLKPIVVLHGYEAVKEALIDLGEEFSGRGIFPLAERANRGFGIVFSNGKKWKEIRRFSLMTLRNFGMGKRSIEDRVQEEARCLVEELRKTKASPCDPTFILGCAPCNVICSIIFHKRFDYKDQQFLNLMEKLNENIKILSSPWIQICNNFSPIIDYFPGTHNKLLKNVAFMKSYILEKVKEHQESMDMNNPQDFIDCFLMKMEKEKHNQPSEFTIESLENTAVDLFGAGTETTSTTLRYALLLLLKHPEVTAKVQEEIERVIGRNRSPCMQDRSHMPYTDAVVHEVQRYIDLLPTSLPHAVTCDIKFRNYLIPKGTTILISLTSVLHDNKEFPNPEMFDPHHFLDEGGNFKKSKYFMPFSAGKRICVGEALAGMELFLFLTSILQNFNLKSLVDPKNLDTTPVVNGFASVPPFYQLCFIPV
Another series deals with Cytochrome P450 2D6 (Homo sapiens, UniProt P10635). The series is described as follows: Inhibition of human CYP2D6. Type of series: ADME.
Cytochrome P450 2D6, sequence (P10635 whole entry): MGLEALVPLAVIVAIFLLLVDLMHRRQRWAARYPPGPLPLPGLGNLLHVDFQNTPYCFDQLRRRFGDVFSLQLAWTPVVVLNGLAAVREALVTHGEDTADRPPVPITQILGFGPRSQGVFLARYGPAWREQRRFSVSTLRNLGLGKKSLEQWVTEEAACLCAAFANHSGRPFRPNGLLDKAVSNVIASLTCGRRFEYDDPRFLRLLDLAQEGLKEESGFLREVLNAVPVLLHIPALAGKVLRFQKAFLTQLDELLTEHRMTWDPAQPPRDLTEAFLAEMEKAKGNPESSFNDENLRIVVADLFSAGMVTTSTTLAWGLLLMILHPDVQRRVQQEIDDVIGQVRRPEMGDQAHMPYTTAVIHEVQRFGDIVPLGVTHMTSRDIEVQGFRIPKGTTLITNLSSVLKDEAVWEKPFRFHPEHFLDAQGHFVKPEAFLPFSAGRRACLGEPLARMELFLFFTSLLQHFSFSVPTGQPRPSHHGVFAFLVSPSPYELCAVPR
Series [4] concerns the target T2, Nuclear receptor subfamily 1 group I member 2 (Homo sapiens, UniProt O75469).
T2 sequence (O75469 whole entry): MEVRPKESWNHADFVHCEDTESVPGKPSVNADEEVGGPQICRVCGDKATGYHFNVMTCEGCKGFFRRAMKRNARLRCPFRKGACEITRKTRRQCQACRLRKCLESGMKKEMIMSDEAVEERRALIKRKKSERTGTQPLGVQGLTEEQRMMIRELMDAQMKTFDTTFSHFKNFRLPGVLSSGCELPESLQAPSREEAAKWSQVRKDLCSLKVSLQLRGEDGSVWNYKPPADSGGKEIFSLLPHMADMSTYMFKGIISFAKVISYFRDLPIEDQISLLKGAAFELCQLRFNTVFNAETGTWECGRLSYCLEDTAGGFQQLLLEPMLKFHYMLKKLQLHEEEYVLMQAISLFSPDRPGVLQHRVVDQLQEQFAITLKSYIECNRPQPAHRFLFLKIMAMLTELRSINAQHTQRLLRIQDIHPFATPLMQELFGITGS
Description: Transactivation of human PXR. Type of series: ADME.

Series [5] in a line: Fraction unbound in rat plasma by equilibrium dialysis method. Type of series: ADME, cell-free. In a few lines: (§3)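 Plasma protein binding measured by equilibrium dialysis in mouse, rat, dog and human plasma, reported as % free.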
(In equilibrium dialysis only unbound substance equilibrates across the membrane.)

A short description of series [6]: Fraction unbound in human plasma by equilibrium dialysis method. Type of series: ADME, cell-free. The method in brief: as §3
Series [7] in a line: Drug metabolism in dog hepatocytes assessed per 10^6 cells. Type of series: ADME, cell-based, Canis lupus familiaris, Hepatocyte. In a few lines: (§4)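 Metabolic rate in mouse, rat, dog, monkey and human hepatocyte incubations, expressed as pmol/min/10^6 cells.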
A further series deals with Hepatocyte. The series is described as follows: Drug metabolism in human hepatocytes assessed per 10^6 cells. Type of series: ADME, cell-based. The method in brief: as §4
Series [8] is described as follows: Clearance in mouse at 5 mg/kg, iv and 10 mg/kg, po. Type of series: ADME, organism-based. The conditions noted are these: in vivo. The method in brief: (§5)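 Single IV and oral doses in mouse and rat (IV 5, PO 10 mg/kg) and dog (IV 1, PO 2 mg/kg). Half-life, clearance, AUC0-∞ (µM*h) and %F derived from the plasma profiles.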
Series [9] in a line: AUC (0 to infinity) in mouse at 10 mg/kg, po. Type of series: ADME, organism-based. Also noted: dose 10 mg/kg, route oral, time infinity. The conditions noted are these: in vivo. In a few lines:
as §5

Series [10] is described as follows: Clearance in rat at 5 mg/kg, iv and 10 mg/kg, po. Type of series: ADME, organism-based. To be noted: in vivo. In a few lines: as §5
The nature of series [11]: Oral bioavailability in rat at 10 mg/kg. Type of series: ADME, organism-based. The conditions noted are these: in vivo. In a few lines:
as §5

Series [12] can be described thus: AUC (0 to infinity) in dog at 1 mg/kg, iv. Type of series: ADME, organism-based, Canis lupus familiaris. Also noted: dose 1 mg/kg, route intravenous, time infinity. To be noted: in vivo. In a few lines: as §5
The nature of series [13]: Oral bioavailability in dog at 2 mg/kg. Type of series: ADME, organism-based, Canis lupus familiaris. To be noted: in vivo. The method in brief: as §5
In series [14] the test system is CWR22. The series is described as follows: Antitumor activity against human CWR22 cells in Balb/c athymic (nu/nu) mouse CWR22-BMSLD1 prostate cancer xenograft model assessed as tumor growth inhibition at 90 mg/kg, po qd administered for 45 days measured every day during compound dosing. Type of series: functional, organism-based. In a few lines: as §1
Series [15] has as its system CWR22. Description: Antitumor activity against bicalutamide-resistant human CWR22 cells in Balb/c athymic (nu/nu) mouse CWR22-BMSLD1 prostate cancer xenograft model assessed as tumor growth inhibition at 90 mg/kg, po qd administered for 45 days measured from day 10 to 45 during compound dosing. Type of series: functional, organism-based. The method in brief:
as §1

Activity calls are given as the source filed them. No cut-off for these calls is given here.

This note sets out measurements from ChEMBL document CHEMBL3621143, “Discovery of BMS-641988, a Novel Androgen Receptor Antagonist for the Treatment of Prostate Cancer” (ACS Med Chem Lett, 2015).

As usually defined, the IC50 is the concentration at which inhibition is half-maximal. The term EC50 denotes the midpoint of the concentration-response curve. Usually fraction unbound stands for free concentration divided by total concentration. Usually AUC(0-inf) stands for total exposure, with the tail of the curve extrapolated. One may read the bioavailability as the share of a dose that reaches the circulation, judged against a reference dose that is usually intravenous. Turning to `CCS(=O)(=O)N[C@@H]1C[C@]2(C)O[C@]1(C)[C@@H]1C(=O)N(c3ccc(C#N)c(C(F)(F)F)c3)C(=O)[C@@H]12`, the TGI entry in the series on CWR22 [1] was “inactive”. Besides, the Activity in the series with Rattus norvegicus is 58%. For the same molecule, the concentration at 2 h is 790 nM in series [2] and 4000 nM in series [3]. In addition, the IC50 with LNCaP is 0.153 µM; on Cytochrome P450 2C8, greater than 40 µM; against Cytochrome P450 2C9, greater than 40 µM; against Cytochrome P450 2D6, greater than 40 µM. Also, in [4], the EC50 is greater than 50 µM. Further, the fraction unbound in [5] was found to be 0.106; in series [6], 0.104. The Drug metabolism in [7] is recorded as 3 pmol/min; in the series with Hepatocyte, 2 pmol/min. Also, the figures for the clearance in [8] and in series [10] were 4.5 mL/min/kg and 6.5 mL/min/kg, respectively. The AUC(0-inf) in [9] amounted to 74.1 µM·h; in [12], 102 µM·h. The bioavailability in [11] came to 63.9%; in series [13], 79%. In addition, the TGI entry in the series with CWR22 [14] and in the series on CWR22 [15] was “Active” throughout.
